Experimental data pooled from the literature.
Each line is one published result; the experiments were not run side by side. pEC50, pIC50: −log10 of the molar value.
Read-out: cell growth or viability

SMILES | cell line | method | concentration | time | endpoint | result
Cc1c(C(=O)O)ccc2c3n(nc12)[C@@H]1[C@H](C3)N(CC2CC2)[C@@]2(C(=O)Nc3cc(Cl)ccc32)[C@H]1c1cccc(Cl)c1F | hTERT-RPE1 |  |  |  | pIC50 | 7.80
C[C@@H]1CC[C@@H]([C@](O)(CNCc2ccc(F)cc2)COCc2ccc(F)cc2)[C@H](OCc2ccc(F)cc2)C1 | MDA-MB-231 | MTT | 10 µM | 72 h | inhibition | 88.9%
CCc1c(C)c2ccc(OCC(=O)NNC(=S)Nc3ccccc3)c(C)c2oc1=O | MDA-MB-231 | MTT | 125 µg/mL |  | viability | 8.46%
C[C@@H]1CC[C@@H]([C@](O)(CNCc2ccccc2)COCc2ccccc2)[C@H](OCc2ccccc2)C1 | MDA-MB-231 | MTT | 10 µM | 72 h | inhibition | 97.8%
CC(=NNC(=O)COc1ccc2c(C)c(Cc3ccccc3)c(=O)oc2c1C)c1ccc(Br)cc1 | MDA-MB-231 | MTT | 125 µg/mL |  | viability | 29%
C[C@@H]1CC[C@@H]([C@](O)(CNCc2cccc3ccccc23)COCc2ccccc2)[C@H](OCc2ccccc2)C1 | MDA-MB-231 | MTT | 10 µM | 72 h | inhibition | 96.8%
C=CC(=O)NC1CCN(c2ncc3ncnc(Nc4ccc(Oc5ccc6c(c5)ncn6C)c(C)c4)c3n2)CC1 | LCLC-103H |  |  |  | pEC50 | 8.55
C[C@H](NC(=O)[C@H](CC(=O)NCC(C)(C)C)NC(=O)C(=O)c1c[nH]c2ccccc12)C(=O)NCc1ccc(F)cc1F | A-375 | resazurin |  | 48 h | pIC50 | 5.05
COc1ccc(COC[C@@](O)(CNCc2ccccc2)[C@@H]2CC[C@@H](C)C[C@H]2OCc2ccc(OC)cc2)cc1 | MDA-MB-231 | MTT | 10 µM | 72 h | inhibition | 99.5%
C=CCOc1ccc2c(C)c(CC)c(=O)oc2c1C | MDA-MB-231 | MTT | 250 µg/mL |  | viability | 20.2%
CCCN1C(=O)[C@H](CC(C)C)NC(=O)[C@@H](N(C)C(=O)[C@H](CC2CCC2)NC(=O)[C@@H]2C[C@@H](F)CN2C(=O)[C@@](C)(O)C(F)(F)F)CCCCNC(=O)C2(CC2)NC(=O)[C@@H]1Cc1cc(Cl)ccc1Cl | NCI-H526 | MTT |  | 5 days | GI50 | 0.041 µM
CCOc1ccc2c(C)c(CC)c(=O)oc2c1C | MDA-MB-231 | MTT | 31.25 µg/mL |  | viability | 100%
CCC[C@H]1NC(=O)[C@H](Cc2cc(Cl)ccc2-c2cnn(C)c2)N(C)C(=O)[C@H](CC(C)C)NC(=O)[C@@H](N(C)C(=O)[C@H](CCCCN2CCOCC2)NC(=O)[C@@H](c2cccnc2)C2CCCCC2)CCCCNC1=O | NCI-H526 | MTT |  | 5 days | GI50 | 3.4 µM
C[C@@H]1CC[C@@H]([C@](C)(O)CNCc2cccc3ccccc23)[C@H](OCc2ccccc2)C1 | MDA-MB-231 | MTT | 30 µM | 72 h | inhibition | 61%
Cc1c(Cc2ccccc2)c(=O)oc2c(C)c(OCC(=O)NN=Cc3ccc([N+](=O)[O-])cc3)ccc12 | MDA-MB-231 | MTT | 31.25 µg/mL |  | viability | 37.2%
